The record followed here is ChEMBL document CHEMBL1159390, “Plakortides M and N, bioactive polyketide endoperoxides from the Caribbean marine sponge Plakortis halichondrioides” (J Nat Prod, 2003).

The source made the active and inactive calls. The calls are words filed in the database; no cut-off is given here.

One assay relates to CCRF-CEM. Nature of the assay: Cytotoxicity against human CCRF-CEM cells. In kind it is functional, cell-based. The method in brief: (§1)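 Tested in the NCI in vitro antitumor screen of 60 human tumour cell lines, after a prior NCI three-cell-line, one-dose primary anticancer assay.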
Assay [1] can be described thus: Cytotoxicity against human […] cells. Type of assay: functional, cell-based. Summed up:
as §1

The test system of another assay is SR. Nature of the assay: Cytotoxicity against human SR cells. In kind it is functional, cell-based. The method in brief: as §1
Another assay deals with A549. Nature of the assay: Cytotoxicity against human A549 cells. In kind it is functional, cell-based. The method in brief: as §1
The test system of the next assay is HOP-62. Nature of the assay: Cytotoxicity against human HOP62 cells. Type of assay: functional, cell-based. Summed up:
as §1

The test system of a further assay is NCI-H460. The assay is described as follows: Cytotoxicity against human NCI-H460 cells. In kind it is functional, cell-based. The method in brief: as §1
Another assay concerns COLO 205. The assay is described as follows: Cytotoxicity against human COLO205 cells. In kind it is functional, cell-based. The method in brief:
as §1

In the next assay the test system is HCT-116. Nature of the assay: Cytotoxicity against human HCT116 cells. In kind it is functional, cell-based. The method in brief: as §1
In the next assay the test system is HT-29. The assay is described as follows: Cytotoxicity against human HT-29 cells. Type of assay: functional, cell-based. The method in brief: as §1
In a further assay the test system is SF-295. Nature of the assay: Cytotoxicity against human SF295 cells. In kind it is functional, cell-based. Summed up:
as §1

The next assay deals with SF-539. The assay is described as follows: Cytotoxicity against human SF539 cells. Type of assay: functional, cell-based. Summed up:
as §1

Another assay has as its system U-251. The assay is described as follows: Cytotoxicity against human U251 cells. In kind it is functional, cell-based. Summed up: as §1
The next assay has as its system LOX IMVI. The assay is described as follows: Cytotoxicity against human LOXIMVI cells. In kind it is functional, cell-based. Summed up: as §1
In a further assay the test system is M14. Nature of the assay: Cytotoxicity against human M14 cells. In kind it is functional, cell-based. The method in brief:
as §1

The next assay concerns SK-MEL-2. The assay is described as follows: Cytotoxicity against human SK-MEL-2 cells. Type of assay: functional, cell-based. Summed up:
as §1

For a further assay, the system named is IGROV-1. The assay is described as follows: Cytotoxicity against human IGROV1 cells. Type of assay: functional, cell-based. The method in brief:
as §1

The subject of the next assay is OVCAR-3. Nature of the assay: Cytotoxicity against human OVCAR-3 cells. In kind it is functional, cell-based. Summed up: as §1
In a further assay the test system is SK-OV-3. Nature of the assay: Cytotoxicity against human SKOV3 cells. In kind it is functional, cell-based. Summed up: as §1
A further assay deals with 786-0. The assay is described as follows: Cytotoxicity against human 786-0 cells. Type of assay: functional, cell-based. The method in brief: as §1
Another assay relates to ACHN. The assay is described as follows: Cytotoxicity against human ACHN cells. In kind it is functional, cell-based. The method in brief:
as §1

For another assay, the system named is UO-31. The assay is described as follows: Cytotoxicity against human UO31 cells. In kind it is functional, cell-based. Summed up:
as §1

The test system of a further assay is PC-3. The assay is described as follows: Cytotoxicity against human PC3 cells. In kind it is functional, cell-based. The method in brief:
as §1

The subject of the next assay is DU-145. The assay is described as follows: Cytotoxicity against human DU145 cells. In kind it is functional, cell-based. Summed up: as §1
A further assay concerns MCF7. Nature of the assay: Cytotoxicity against human MCF7 cells. In kind it is functional, cell-based. Summed up: as §1
In another assay the test system is NCI/ADR-RES. Nature of the assay: Cytotoxicity against human NCI/ADR-RES cells. In kind it is functional, cell-based. The method in brief:
as §1

The next assay relates to T47D. Nature of the assay: Cytotoxicity against human T47D cells. Type of assay: functional, cell-based. Summed up: as §1
The test system of assay [2] is Mycobacterium tuberculosis. The assay is described as follows: Antitubercular activity against Mycobacterium tuberculosis H37Rv at 6.25 ug/mL. Type of assay: functional, organism-based.
For a further assay, the system named is Plasmodium falciparum. Nature of the assay: Antimalarial activity against Plasmodium falciparum. Type of assay: functional, organism-based.

Regarding `CC/C=C/[C@H](CC)C/C(=C/[C@@]1(CC)C[C@H](CC)[C@H](CC(=O)O)OO1)CC` [PLAKORTIDE N], the IC50 with CCRF-CEM is 100 nM; in assay [1] it was < 10 nM; in the assay with SR, 100 nM; in the assay on A549, 100 nM; in the assay on HOP-62, 900 nM; in the assay with NCI-H460 it was 200 nM. The IC50 in the assay on COLO 205 is 1300 nM; in the assay on HCT-116, 400 nM; in the assay on HT-29, 500 nM; in the assay with SF-295, 300 nM; with SF-539, 1500 nM; in the assay on U-251 it was 500 nM. Further, the IC50 in the assay with LOX IMVI came out at 30 nM; with M14, 1.6 µM; in the assay with SK-MEL-2 it was 1.7 µM; in the assay on IGROV-1, 60 nM; in the assay with OVCAR-3, 1100 nM; in the assay on SK-OV-3 it was 1900 nM. The IC50 with 786-0 is 1300 nM; in the assay on ACHN, 200 nM; in the assay on UO-31, 10 nM; in the assay with PC-3, 300 nM; in the assay on DU-145, 400 nM; in the assay on MCF7, 1800 nM. Besides, the IC50 with NCI/ADR-RES was 400 nM; in the assay on T47D it was 1300 nM.
`CC/C=C/[C@H](CC)C/C=C/[C@@]1(CC)C[C@H](CC)[C@H](CC(=O)OC)OO1`: the result in assay [2] was inactive.
`CC/C=C/[C@H](CC)C/C=C/[C@@]1(CC)C[C@H](CC)[C@H](CC(=O)O)OO1` [PLAKORTIDE M]: the IC50 in the assay on CCRF-CEM is 200 nM; in assay [1] it was 1300 nM; in the assay with SR, 400 nM; in the assay with A549 it was 1800 nM; in the assay on HOP-62, 1600 nM; with NCI-H460, 1800 nM. The IC50 in the assay with COLO 205 amounted to 1500 nM; in the assay with HCT-116, 2000 nM; in the assay on HT-29 it was 1400 nM; with SF-295 it was 1800 nM; in the assay on SF-539, 1800 nM; in the assay on U-251 it was 1700 nM. Further, the IC50 in the assay on LOX IMVI came to 500 nM; with M14, 6.8 µM; in the assay with SK-MEL-2 it was 11.1 µM; in the assay on IGROV-1, 600 nM; with OVCAR-3, 2000 nM; in the assay on SK-OV-3 it was 1300 nM. Moreover, the IC50 is 1600 nM in the assay with 786-0; 1700 nM in the assay with ACHN; 1400 nM in the assay on UO-31; 1600 nM in the assay on PC-3; 1900 nM with DU-145; 2900 nM with MCF7. For the same compound, the IC50 in the assay on NCI/ADR-RES is 1800 nM; in the assay with T47D it was 2200 nM.
`CC/C=C/[C@H](CC)C/C(=C/[C@@]1(CC)C[C@H](CC)[C@H](CC(=O)OC)OO1)CC`: the result in assay [2] was inactive. Further, the IC50 with Plasmodium falciparum was ≥ 50 µg/mL.
